Published values from different studies.
Each line is one published result; the experiments were not run side by side.
ABL1 H396P: Tyrosine-protein kinase ABL1 (ABL1, Homo sapiens, UniProt P00519, H396P)
EP300: Histone acetyltransferase p300 (EP300, Homo sapiens, UniProt Q09472)

SMILES | target | test | conditions | measurement | value
CN(C)C1CCN(CC#Cc2nn(C3CCCC3)c3nc(NCc4ccccc4)ncc23)C1 (stereo not shown) | Misshapen-like kinase 1 (MINK1, Homo sapiens, UniProt Q8N4C8) | enzyme activity, inhibitor, FRET | 10 µM | inhibition | 55%
COc1cc(-c2cc(-c3ccc(N4CCNCC4)cc3)cnc2N)cc(OC)c1OC | ABL1 H396P | enzyme activity, inhibitor | 1 µM | inhibition | 96%
Cc1cnc(NC2CCOCC2)nc1-n1cnc(C(=O)NC(CN)c2cc(F)cc(Cl)c2)c1 (stereo not shown) | Tyrosine-protein kinase ABL1 (ABL1, Homo sapiens, UniProt P00519, Y253F) | enzyme activity, inhibitor, radiometric | 1 µM | remaining activity | 102%
CCN(CC)CCNC(=O)c1c(C)[nH]c(/C=C2\C(=O)Nc3ccc(F)cc32)c1C | Protein kinase C beta type (PRKCB, Homo sapiens, UniProt P05771) | enzyme activity, inhibitor | 10 µM | inhibition | 0%
Nc1ncnc2occ(-c3ccc(NC(=O)Nc4cc(C(F)(F)F)ccc4F)cc3)c12 | Serine/threonine-protein kinase RIO1 (RIOK1, Homo sapiens, UniProt Q9BRS2) | cell-free assay, inhibitor | 20 µM | remaining signal | 89%
Cc1ccc(C(=O)Nc2ccc(CN3CCN(C)CC3)c(C(F)(F)F)c2)cc1C#Cc1cnc2cccnn12 | Serine/threonine-protein kinase Nek10 (NEK10, Homo sapiens, UniProt Q6ZWH5) | enzyme activity, inhibitor | 23.5 nM | remaining activity | 100%
Cc1cc(NC(=O)c2cccc3cc(-c4cccc5[nH]nc(N)c45)ccc23)ccc1F | ABL1 H396P | enzyme activity, inhibitor | 0.1 µM | activity vs control | 97%
O=c1oc2c(O)c(O)cc3c(=O)oc4c(O)c(O)cc1c4c23 | N-lysine methyltransferase KMT5A (KMT5A, Homo sapiens, UniProt Q9NQR1) | cell-free assay | 10 µM | inhibition | 2%
Oc1cccc(Nc2nc(-c3ccc(F)cc3F)cs2)c1 | Cholecystokinin receptor type A (CCKAR, Homo sapiens, UniProt P32238) | cell-free assay | 10 µM | inhibition | 76%
Oc1ccc(-c2nc(-c3ccncc3)c(-c3ccc(F)cc3)[nH]2)cc1 | EP300 | thermal stability, DSF | 10 µM | ΔTm | 0.33 °C
Nc1ncnc2c1ncn2[C@@H]1O[C@H](CSCC[C@H](N)C(=O)O)[C@@H](O)[C@H]1O | Protein arginine N-methyltransferase 6 (PRMT6, Homo sapiens, UniProt Q96LA8) | thermal stability, DSF | 100 µM | ΔTm | 8.4 °C
NS(=O)(=O)c1ccc(Nc2nc(-c3ccc(F)cc3)c3ccccc3n2)cc1 | EP300 | binding, competition with immobilised ligand | 1 µM | remaining binding | 62%
Cc1cnc(Nc2ccc(OCCN3CCCC3)cc2)nc1Nc1cccc(S(=O)(=O)NC(C)(C)C)c1 | EP300 | thermal stability, DSF | 10 µM | ΔTm | 2.76 °C
